Reference: ChEMBL document CHEMBL4396885, “Thioether-based 2-aminobenzamide derivatives: Novel HDAC inhibitors with potent in vitro and in vivo antitumor activity” (Eur J Med Chem, 2019)

What was measured:
[1] = system: HeLa; test: Antiproliferative activity against human HeLa cells assessed as growth inhibition at 2 uM after 72 hrs by CCK-8 assay relative to control; assay type: functional; settings: read-out: GI
[2] = system: A-375; test: Antiproliferative activity against human A375 cells assessed as growth inhibition at 2 uM after 72 hrs by CCK-8 assay relative to control; assay type: functional; settings: A-375, 72 h, read-out: GI
[3] = system: A-375; test: Antiproliferative activity against human A375 cells assessed as growth inhibition at 8 uM after 72 hrs by CCK-8 assay relative to control; assay type: functional; settings: A-375, 72 h, read-out: GI
[4] = system: HCT-116; test: Antiproliferative activity against human HCT116 cells assessed as growth inhibition at 8 uM after 72 hrs by CCK-8 assay relative to control; assay type: functional; settings: HCT-116, 72 h, read-out: GI
[5] = system: A549; test: Antiproliferative activity against human A549 cells assessed as growth inhibition at 8 uM after 72 hrs by CCK-8 assay relative to control; assay type: functional; settings: A549, 72 h, read-out: GI
[6] = system: SMMC-7721; test: Antiproliferative activity against human SMMC7721 cells assessed as growth inhibition at 8 uM after 72 hrs by CCK-8 assay relative to control; assay type: functional; settings: SMMC-7721, 72 h, read-out: GI
[7] = system: SMMC-7721; test: Antiproliferative activity against human SMMC7721 cells assessed as growth inhibition at 2 uM after 72 hrs by CCK-8 assay relative to control; assay type: functional; settings: SMMC-7721, 72 h, read-out: GI
[8] = system: HCT-116; test: Antiproliferative activity against human HCT116 cells assessed as growth inhibition at 2 uM after 72 hrs by CCK-8 assay relative to control; assay type: functional; settings: HCT-116, 72 h, read-out: GI
[9] = system: A549; test: Antiproliferative activity against human A549 cells assessed as growth inhibition at 2 uM after 72 hrs by CCK-8 assay relative to control; assay type: functional; settings: A549, 72 h, read-out: GI
[10] = system: HeLa; test: Antiproliferative activity against human HeLa cells assessed as growth inhibition at 8 uM after 72 hrs by CCK-8 assay relative to control; assay type: functional; settings: read-out: GI
[11] = system: HeLa; test: Antiproliferative activity against human HeLa cells assessed as decrease in cell viability after 72 hrs by CCK-8 assay; assay type: functional, cell-based
In short: (§1)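 Cells grown to 70–85% confluence (A375, A549, HCT116 in RPMI1640; HeLa, SMMC7721 in DMEM; 10% FBS, 37 °C, 5% CO2), seeded 4000/well, dosed after 12 h across a concentration range, incubated 72 h, then CCK-8 for 1 h; absorbance at 450 nm. IC50 as mean ± SD of three separate experiments.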

[12] = system: HCT-116; test: Antiproliferative activity against human HCT116 cells assessed as decrease in cell viability after 72 hrs by CCK-8 assay; assay type: functional, cell-based; settings: HCT-116, 72 h; in short: as §1
[13] = system: SMMC-7721; test: Antiproliferative activity against human SMMC7721 cells assessed as decrease in cell viability after 72 hrs by CCK-8 assay; assay type: functional, cell-based; settings: SMMC-7721, 72 h; in short: as §1
[14] = system: A-375; test: Antiproliferative activity against human A375 cells assessed as decrease in cell viability after 72 hrs by CCK-8 assay; assay type: functional, cell-based; settings: A-375, 72 h; in short: as §1
[15] = system: A549; test: Antiproliferative activity against human A549 cells assessed as decrease in cell viability after 72 hrs by CCK-8 assay; assay type: functional, cell-based; settings: A549, 72 h; in short: as §1

Row | IC50 [11] | IC50 [12] | IC50 [13] | IC50 [14] | IC50 [15] | Compound | inhibition of growth at 2 µM [1] | inhibition of growth at 2 µM [2] | inhibition of growth at 8 µM [3] | inhibition of growth at 8 µM [4] | inhibition of growth at 8 µM [5] | inhibition of growth at 8 µM [6] | inhibition of growth at 2 µM [7] | inhibition of growth at 2 µM [8] | inhibition of growth at 2 µM [9] | inhibition of growth at 8 µM [10]
1 |  |  |  |  |  | Cc1cc(C)cc(SCc2ccc(/C=C/C(=O)Nc3ccccc3N)cc2)c1 | 11.7% | 8.78% | 2.49% | 4.2% | 47.3% | 7.13% | 8.61% | 7.98% | 46.1% | 3.39%
2 |  |  |  |  |  | Nc1ccccc1NC(=O)/C=C/c1ccc(CSc2cccc(F)c2)cc1 | 2.25% | 6.75% | 9.08% | 3.22% | 56.6% | 8.25% | 8.56% | 7.95% | 50.7% | 18.6%
3 |  |  |  |  |  | Nc1ccccc1NC(=O)/C=C/c1ccc(CSc2ccc(Cl)cc2)cc1 | 1.94% | 13.4% | 48.2% | 3.27% | 59.6% | 16.4% | 15.2% | 5.62% | 55.2% | 17.3%
4 | 5.01 µM | 4.01 µM | 5.77 µM |  |  | Nc1ccccc1NC(=O)c1ccc(CSc2ccc(F)cc2)cc1 | 27.9% | 19.4% | 54.3% | 90.6% | 44.5% | 81.9% | 6.58% | 13.5% | 43.4% | 79.3%
5 |  |  |  |  |  | Cc1ccc(SCc2ccc(/C=C/C(=O)Nc3ccccc3N)cc2)cc1 | 25.4% | 22.9% | 31.2% | 4.93% | 48.2% | 22.1% | 22% | 6.23% | 43.4% | 21.7%
6 | 3.07 µM | 2 µM | 3.4 µM | 4.42 µM | 5.68 µM | COc1ccc(SCc2ccc(C(=O)Nc3ccccc3N)cc2)cc1OC | 15.2% | 18.1% | 84.6% | 91.5% | 80.1% | 78.9% | 20.2% | 33.6% | 19.9% | 79.9%
7 |  |  |  |  | 1.3 µM | CCc1ccc(SCc2ccc(/C=C/C(=O)Nc3ccccc3N)cc2)cc1 | 3.96% | 5.27% | 58.4% | 2.68% | 68.6% | 19.5% | 13.2% | 3.29% | 60.7% | 20.9%
8 |  |  | 10.9 µM | 15.7 µM | 1.15 µM | Nc1ccccc1NC(=O)/C=C/c1ccc(CSCCc2ccccc2)cc1 | 0.19% | 41.9% | 37.4% | 10.6% | 50.3% | 15.8% | 14.7% | 18% | 45.7% | 3.57%
9 |  |  |  |  |  | Nc1ccccc1NC(=O)c1ccc(CSc2ccc(Br)cc2)cc1 | 18.8% | 4.35% | 6.17% | 67.7% | 45.6% | 25.3% | 10% | 9.96% | 33.2% | 38.2%
10 |  |  |  |  | 0.83 µM | Nc1ccccc1NC(=O)/C=C/c1ccc(CSc2cccc3ccccc23)cc1 | 20.6% | 1.55% | 36% | 35.2% | 71.2% | 18.3% | 3.7% | 11% | 59.3% | 22.1%
